Broadly, the inhibition is the drop in the measured response relative to a control, in per cent. What is called pKi is the Ki on a negative log10 scale, so that one unit is a factor of ten.

pKi: −log10 of the molar value.

For assay [1], the species on record is Bos taurus. Put plainly: Inhibition of bovine carbonic anhydrase assessed as formation of p-nitrophenol from p-nitrophenyl acetate substrate at 0.5 mM after 30 mins by spectrophotometric method. An outline of the steps: (§1)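 Bovine cytosolic CA (CA-I plus CA-II mix, 98.9% pure), 0.35 U/well, in 50 mM Tris–sulfate pH 7.6 with 0.1 mM ZnCl₂. Compound in DMSO is pre-incubated with enzyme for 10 min at 25 °C and pre-read at 348 nm. p-Nitrophenyl acetate is added to 0.6 mM final, then read at 348 nm after 30 min at 25 °C. Percent inhibition is relative to DMSO control; mean of three independent experiments ± sem.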

Assay [2] can be described thus: Inhibition of bovine carbonic anhydrase assessed as formation of p-nitrophenol from p-nitrophenyl acetate substrate after 30 mins by spectrophotometric method. More on the design: species or system Bos taurus. The essentials:
as §1

On to `CCOC1Oc2ccc(CC)cc2C(=O)/C1=C\Nc1ccc(S(N)(=O)=O)cc1` (centres undefined), for which the inhibition in assay [1] came to 69.7%. Further, the IC50 in assay [2] worked out at 16.63 µmol.

As to `NS(=O)(=O)C(F)(F)F` [TRIFLUOROMETHANESULFONAMIDE], the pKi in assay [2] is 8.70.

With `CCOC1Oc2ccc(F)cc2C(=O)/C1=C\Nc1cccc(S(N)(=O)=O)c1` (centres undefined), the inhibition in assay [1] is 66.8%. For the same compound, the IC50 in assay [2] came out at 11.37 µmol. For `CCOC1Oc2ccc(CC)cc2C(=O)/C1=C\Nc1cccc(S(N)(=O)=O)c1` (centres undefined), in that order: 65.3% and 11.71 µmol. For `CCOC1Oc2ccccc2C(=O)/C1=C\Nc1ccc(S(N)(=O)=O)cc1` (centres undefined), in that order: 64% and 19.21 µmol.

Turning to `CCOC1Oc2ccc(Br)cc2C(=O)/C1=C\Nc1cccc(S(N)(=O)=O)c1` (centres undefined), the inhibition in assay [1] amounted to 68.8%. For the same compound, the IC50 in assay [2] worked out at 18.27 µmol. Consider `CS(N)(=O)=O` [METHANESULFONAMIDE], for which the pKi in assay [2] was 4.00.

As to `CCOC1Oc2c(Br)cc(Br)cc2C(=O)/C1=C\Nc1cccc(S(N)(=O)=O)c1` (centres undefined), the inhibition in assay [1] was determined as 61.2%. Besides, the IC50 in assay [2] was 29.12 µmol. On the same counts, the results for `CCOC1Oc2ccc(Br)cc2C(=O)/C1=C\Nc1ccc(S(N)(=O)=O)cc1` (centres undefined) are 65.2% and 16.12 µmol. On the same counts, the results for `CCOC1Oc2ccccc2C(=O)/C1=C\Nc1cccc(S(N)(=O)=O)c1` (centres undefined) are 67.6% and 17.72 µmol.

Regarding `CCOC1Oc2ccc(F)cc2C(=O)/C1=C\Nc1ccc(S(N)(=O)=O)cc1` (centres undefined), the inhibition in assay [1] came out at 71.2%. The IC50 in assay [2] was 4.31 µmol. For `CCOC1Oc2c(Br)cc(Br)cc2C(=O)/C1=C\Nc1ccc(S(N)(=O)=O)cc1` (centres undefined), in that order: 67.3% and 21.12 µmol. As to `CC(=O)Nc1nnc(S(N)(=O)=O)s1` [ACETAZOLAMIDE], the inhibition in assay [1] was found to be 91.3%. In assay [2], the IC50 is 1.13 µmol.

The record behind these values is ChEMBL document CHEMBL1811915, “Discovery of new chromone containing sulfonamides as potent inhibitors of bovine cytosolic carbonic anhydrase” (Bioorg Med Chem, 2011).
